# TRPC4 agonist: opens the mouse TRPC4 cation channel | HEK293 TRPC4beta/mu-opioid, Fluo4 calcium fluorescence; hits give high values | B-score at 10 µM | actives 0.49% (n = 310,000);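 active = B-score above 5 SD of library B-scores, and initial fluorescence ratio not above library mean plus 5 SD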;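 note: positive B-score marks a calcium rise read as TRPC4 activation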
#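 Assay system: HEK293 cells stably co-expressing mouse TRPC4beta and mu-opioid receptor / Timing: Fluo4 dye loading 45 min at room temperature, 110 s recording / Signal: Fluo4 calcium-sensitive dye fluorescence, kinetic, 1 Hz baseline / Read-out: integrated baseline-normalised fluorescence ratio, converted to per-well B score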
# TRPC4 PAM: allosteric potentiators of mouse TRPC4 channel; Q9QUQ5; HEK293 TRPC4beta/mu-opioid, DAMGO EC20, Fluo-4 Ca2+ flux; hits give high values; B-score at 10 µM; actives 0.42% (n = 310,000); AID 2227;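 active = B-score of calcium response area above 5 SD of library B-scores, with initial fluorescence ratio within 5 SD of library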;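 note: B-score of integrated fluorescence ratio over time as area under calcium response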
# CR mimetic SO: lowers age-related superoxide in aged yeast cells. S. cerevisiae aged cells, superoxide DHE fluorescence; hits give low values. superoxide response (% of plate mean), % at 10 µM. actives 0.18% (n = 330,000). AID 2690;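 active = superoxide response under a set limit, about three screen SD below normal, cut at about 65% in these data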;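 note: yeast aged for seven days with compound at 30 °C before DHE staining; 100% = average MFI of all compound-treated wells on the plate with controls excluded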
# TRPC6 inhibitor: blocks the mouse TRPC6 cation channel; B-score at 10 µM; HEK293-TRPC6, membrane potential dye, ACh-evoked depolarization; hits give low values; AID 2553; actives 1.1% (n = 310,000); Q61143;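 active = B-score under library mean minus 3 SD, initial fluorescence not abnormally high, positive integrated signal ratio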;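 note: B-score derived from integrated fluorescence ratio over the kinetic read; more negative B-score means stronger inhibition of depolarization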
# TRPC4 inh: blocks the mouse TRPC4 cation channel. Q9QUQ5. HEK293 TRPC4beta/mu-opioid, DAMGO-evoked Fluo4 calcium flux; hits give low values. B-score at 10 µM. actives 0.39% (n = 300,000);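 active = B-score over 3 SD under the library average, no early fluorescence shift, positive overall ratio signal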
#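 System: stable TRPC4beta/mu-opioid receptor HEK293 cells; Dosing: single-point compound dosing; Measured by: Fluo4 Ca2+ flux fluorescence; Read-out basis: per-well B score of integrated baseline-normalized Fluo4 ratio.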
# TRPC6 act: activates the mouse TRPC6 cation channel; actives 0.13% (n = 310,000); B-score at 10 µM; HEK293-TRPC6 membrane potential dye fluorescence; hits give high values;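 active = B-score of the integrated fluorescence ratio above library mean plus 3 SD, and starting fluorescence ratio within library mean plus 5 SD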;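 note: higher score means more depolarization so channel activation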
# TRPC4 spec 2: mouse TRPC4 off-target activity of TRPC6 inhibitors, second screen; HEK293 TRPC4/MOR, membrane potential dye fluorescence; channel activated by saturating DAMGO dose; inhibition, % at 10 µM; shares compounds with TRPC6 inhibitor; actives 42% (n = 920);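 active = compounds whose fluorescence signal differed from control wells by over 3 SD, either direction, in both duplicate plates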
# TRPC4 spec: mouse TRPC4 off-target activity of TRPC6 inhibitors. shares compounds with TRPC6 inhibitor. HEK293 TRPC4/mu-opioid, membrane potential fluorescence. activity change, negative = inhibition, % at 10 µM. actives 61% (n = 920). AID 2777;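 active = rise or fall in signal beyond 3 SD of buffer-only wells in both replicate plates, either sign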;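 note: integrated kinetic ratio of fluorescence range over baseline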
# HEK293 MPD ctr 2-1: parental HEK293 nonspecific activity of TRPC6 inhibitors, second screen; shares compounds with TRPC6 inhibitor; parental HEK293 membrane potential dye fluorescence; maximal acetylcholine challenge after compound addition; signal change vs control, % at 10 µM; actives 31% (n = 920);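 active = membrane potential signal moving either way by over 3 SD of the maximum-effect control, in both duplicate plates, meaning non-specific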
# HEK293 MPD ctr-1: checks TRPC6 inhibitor effects in parental HEK293 cells; actives 60% (n = 920); parental HEK293 membrane potential dye fluorescence; shares compounds with TRPC6 inhibitor; membrane potential signal change, % at 10 µM; AID 2780;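 active = membrane potential signal shifting up or down by more than 3 SD of buffer-only wells, on both duplicate plates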
# HEK293 MPD ctr-2: counter-screen for TRPC6 modulators: effect in parental HEK293 cells; shares compounds with TRPC6 inhibitor; membrane potential dye fluorescence; membrane potential signal change, % at 10 µM; actives 51% (n = 2,400);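 active = membrane potential signal moves up or down beyond 5 SD from buffer-only wells, on both duplicate plates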
# HEK293 MPD ctr 2-2: parental HEK293 nonspecific activity of TRPC6 modulators, second screen | shares compounds with TRPC6 inhibitor | membrane potential dye fluorescence; after compound, maximal acetylcholine stimulation | inhibition, % at 10 µM | actives 14% (n = 2,400) | AID 488926;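 active = membrane potential signal drops by more than 5 SD from the mean control signal, in both duplicate plates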;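 note: plate controls were acetylcholine ECmax control wells for no effect and buffer only wells for full effect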
# TRPC4 ctr mod: tests whether TRPC6 modulators also affect mouse TRPC4; shares compounds with TRPC6 inhibitor; HEK293 TRPC4/mu-opioid, membrane potential fluorescence; percent change from control (negative = decrease, positive = increase), % at 10 µM; actives 69% (n = 2,400); AID 488927;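 active = membrane potential signal moved up or down beyond 5 SD of buffer control wells, in both duplicate plates, actives on both sides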;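 note: plate controls were assay buffer wells for no effect and DAMGO maximal-effect wells for full effect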
# TRPC4 ctr inh 2: second check of whether TRPC6 modulators also affect mouse TRPC4 | shares compounds with TRPC6 inhibitor | HEK293 TRPC4/mu-opioid, membrane potential dye fluorescence; stimulated with maximal-effect DAMGO | inhibition, % at 10 µM | actives 55% (n = 2,400);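 active = drop in membrane potential signal beyond 5 SD of the control wells in both duplicate plates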;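 note: TRPC4 counter screen for TRPC6 hits run under conditions tuned for TRPC6 not TRPC4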
# TRPC6 inh conf: mouse TRPC6 inhibitor confirmation. shares compounds with TRPC6 inhibitor. HEK293-TRPC6, membrane potential dye, ACh-evoked depolarization. inhibition, % at 10 µM. actives 43% (n = 3,300). AID 488960;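 active = fluorescence ratio falls more than 5 SD below the full-stimulation control mean, in both duplicate runs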;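 note: integrated fluorescence ratio of peak minus minimum over baseline after agonist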
# TRPC6 act conf: confirmation of mouse TRPC6 activators | shares compounds with TRPC6 inhibitor | actives 11% (n = 2,800) | AID 488961 | HEK293-TRPC6 membrane potential dye fluorescence, FDSS | activation, % at 10 µM;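 active = ratio signal rise beyond 5 SD above unstimulated control wells' mean, seen in both duplicate runs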;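 note: plate controls were buffer EC0 wells for no effect and acetylcholine ECmax response for full effect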
# The depositor's hits bear a star; i = inactive; . = not tested or not shown; + = active, no number. Hits are enriched below; roughly 2.3% of the tested compounds scored in any of these assays.
SMILES,TRPC4 agonist,TRPC4 PAM,CR mimetic SO,TRPC6 inhibitor,TRPC4 inh,TRPC6 act,HEK293 MPD ctr-2,HEK293 MPD ctr 2-2,TRPC4 ctr mod,TRPC4 ctr inh 2,TRPC6 inh conf,TRPC6 act conf,others
CCOc1ccc(Cl)cc1/C=N/NC(N)=O,i,i,110,i,i,i,.,.,.,.,.,.,
O=C(Nc1ccc(Cl)cc1)c1ccc(-n2cncn2)c([N+](=O)[O-])c1,i,i,100,-5.5*,i,i,-106%*,i,i,56%*,i,i,
C/C(=N/Nc1ccnc2cc(Cl)ccc12)c1ccc(O)cc1,i,i,106,i,i,i,.,.,.,.,.,.,
CCCCCCCCCC[N+](C)(C)CC/C=C1/c2ccccc2Sc2ccc(Cl)cc21,i,i,108,i,i,i,.,.,.,.,.,.,
C=C[C@H](CC(C)C)N(Cc1ccccc1)S(=O)(=O)N(Cc1ccc(OC)cc1)[C@H](C=C)CC(C)C,.,.,82,.,.,.,.,.,.,.,.,.,
COc1ccc(CSc2cccc3cccnc23)cc1[N+](=O)[O-],i,i,100,i,i,i,.,.,.,.,.,.,
COC(=O)c1cc(OC)c(OC)cc1NC(=O)Nc1ccccc1F,i,i,95,i,i,i,.,.,.,.,.,.,
COc1ccc(CCN(C)C(=O)c2ccc(S(=O)(=O)Nc3ccccc3C)cc2)cc1OC,i,i,94,i,i,i,.,.,.,.,.,.,
O=C(Nc1ccccc1C(=O)Nc1nnc(C(F)(F)F)s1)c1ccccc1Cl,i,i,98,-6.5*,i,i,121%*,i,26%*,54%*,55%*,.,
CCN(CC)CCCNC(=O)c1cc(-c2ccc(Cl)c(Cl)c2)on1,i,i,87,-6.4*,i,i,149%*,i,26%*,54%*,i,.,
CC1CN(c2oc(-c3ccccc3Cl)nc2C#N)CC(C)O1 (stereo not given),i,i,90,i,i,i,.,.,.,.,.,.,
Oc1ccc(CN2CCCCC2)c2cccnc12,i,i,94,i,i,i,.,.,.,.,.,.,
COC(=O)c1oc2ccc(Br)cc2c1NC(=O)CN1CCN(C)CC1,i,i,95,-5.5*,i,i,i,i,-16%*,52%*,48%*,i,
Cc1cc(=O)n2c3ccccc3n(CC(O)CN3CCCC3)c2c1C#N (stereo not given),i,i,99,-8*,i,i,.,.,.,.,53%*,i,TRPC4 spec 2=68%*;TRPC4 spec=-19%*;HEK293 MPD ctr 2-1=i;HEK293 MPD ctr-1=-280%*
Cc1ccc(O)c(C(=O)c2cc(C#N)c(=O)n(-c3c(C)n(C)n(-c4ccccc4)c3=O)c2)c1,i,i,92,i,i,i,.,.,.,.,.,.,
Cc1nc2c(cc1C#N)C(=O)c1ccccc1-2,i,i,107,-5*,i,i,-114%*,i,-22%*,i,i,i,
Cc1cc(C)cc(N=Cc2[nH]c3ccc(Br)c(Cl)c3c2O)c1,i,11*,97,i,i,36*,i,i,i,i,i,i,
Cc1ccc(NC2c3ncccc3C(=O)N2c2ccccc2C)cc1C (stereo not given),i,i,185,i,i,i,.,.,.,.,.,.,
COc1cc(C(=O)N/N=C/c2ccc(OC(=O)c3cccc(C)c3)c(OC)c2)ccc1O,i,i,.,i,i,i,.,.,.,.,.,.,
COc1ccc(N)cc1NC(=O)CN1CCCC1,i,i,98,i,i,i,.,.,.,.,.,.,
Cc1cc(-n2cccn2)ccc1CN1CCN(C2CCCC2)C(CCO)C1 (stereo not given),i,i,101,-9.7*,i,i,.,.,.,.,63%*,.,TRPC4 spec 2=i;TRPC4 spec=8.4%*;HEK293 MPD ctr 2-1=20%*;HEK293 MPD ctr-1=9.2%*
CN(CCNC(=O)c1cc2c(=O)n(C)c3ccccc3c2n1C)Cc1ccccc1,i,i,89,-5.2*,i,i,i,i,i,56%*,i,i,
CC(C)CC(NC(=O)OC(C)(C)C)c1cn([C@@H](CCC(=O)OC(C)(C)C)C(=O)N2CCN(C(=O)OC(C)(C)C)CC2)nn1 (stereo not given in full),i,i,97,i,i,i,.,.,.,.,.,.,
CCN(CC)c1ccc(-c2sc(Nc3ccccc3)n[n+]2-c2ccc(F)cc2)cc1,i,i,107,i,i,19*,+,i,204%*,i,i,226%*,
O=C1C(C2=NC(c3ccccn3)C3C(=O)N(c4ccc(OC(F)(F)F)cc4)C(=O)C23)=C(O)c2ccccc21 (stereo not given),i,i,91,i,i,i,.,.,.,.,.,.,
CC1=CC(=O)C=C(C)C1=NOS(=O)(=O)c1ccccc1,i,i,.,i,i,i,.,.,.,.,.,.,
O=C(c1cccc(C(F)(F)F)c1)C1CCCN(Cc2cccn2-c2ccccn2)C1 (stereo not given),i,i,125,-7.5*,-5*,i,.,.,.,.,57%*,i,TRPC4 spec 2=35%*;TRPC4 spec=18%*;HEK293 MPD ctr 2-1=i;HEK293 MPD ctr-1=14%*

# Screens as filed in PubChem BioAssay.
